Compounds with a hit are over-represented: about 5.1% of the library has one in this group of screens.
APP 5'UTR act: APP 5'UTR luciferase reporter activation. 1% of 190,000 active. SH-SY5Y APP 5'UTR luciferase reporter, luminescence; zero percent = DMSO vehicle wells. activation, % at 2 µM. AID 1276;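 active means activation above a set limit, based on mean plus 3 SD of controls, cut at about 140% in these data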
STAT1 inh: inhibitors of IFN-gamma induced STAT1 signaling; NIH 3T3 STAT1-luciferase reporter, luminescence; inhibition, % at 5.5 µM; 0.35% of 200,000 active; AID 920;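 active means inhibition above a set limit, the mean inhibition across all tested compounds plus 3 SD, cut at about 34% in these data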
STAT3 inh: reduces IL-6 driven STAT3 reporter signal; 0.89% of 190,000 active; U3A cells, IL-6 STAT3-luciferase reporter, luminescence; host cell line lacks STAT1; inhibition, % at 5.5 µM;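 active means inhibition above the mean inhibition across all screened compounds plus 3 SD, cut at about 44% in these data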
STAT1 act: increases IFN-gamma driven STAT1 reporter signal; NIH 3T3 STAT1-luciferase reporter, luminescence; 100% = IFN-gamma alone, no compound; activation (% of control), % at 5.5 µM; 2.6% of 200,000 active;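 active means activation above the screen-wide mean activation plus 3 SD, cut at about 130% in these data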
STAT3 activator: activators of IL-6 induced STAT3 signaling; U3A cells, IL-6 STAT3-luciferase reporter, luminescence; 100% = signal with IL-6 EC80 alone; activation (% of control), % at 5.6 µM; 0.91% of 190,000 active; AID 871;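 active means activation above the screen-wide mean of compound activation plus 3 SD, cut at about 130% in these data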
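Material: human STAT1-deficient U3A cells with stable STAT3-luciferase reporter / Probe or stimulus: IL-6 stimulus at 33 ng/mL final / Schedule: 1 h compound pre-exposure, 6 h IL-6 stimulation, 37 °C / Technique: luminescence / Read-out basis: percent of IL-6-only median luminescence / Control set: IL-6-only high control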
NF-kB expr up: compounds increasing NF-kB expression in human neuronal cells; NF-kB reporter expression; hits give high values; fold change at 12.5 µM; 1.6% of 190,000 active; in the data active means fold change above about 3.3
STAT1 activ conf: STAT1 activation, confirmation assay. shares compounds with STAT1 act. NIH 3T3 STAT1-luciferase reporter, IFN-gamma potentiation, luminescence; 100% = IFN-gamma EC80 alone, no compound. activation (% of control), % at 5.7 µM. 97% of 1,200 active. AID 1262;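 active means activation above a set limit carried over from the earlier primary STAT1 screen, cut at about 140% in these data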
NFkB act: activates NF-kappaB, counter-screen to STAT1 activators. HEK293T NF-kB luciferase reporter, TNF-alpha stimulated, luminescence; 100% = TNF-alpha with vehicle only. shares compounds with STAT1 act. activation (% of control), % at 5.7 µM. AID 1306. 43% of 1,200 active;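 active means activation above the mean of solvent-only control wells plus 3 SD, set per campaign, cut at about 130% in these data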;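 further: TNF-alpha given at a submaximal dose yielding about 80% of full reporter signal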
STAT3 act STAT1c: human STAT3 activation in STAT1 activator counter-screen; shares compounds with STAT1 act; U3A cells STAT3-luciferase reporter, IL-6, luminescence; cells lack STAT1; 100 = IL-6 alone, no compound effect; activation (% of control), % at 5.7 µM; 46% of 1,200 active;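 active means activation above the solvent-only control well mean plus 3 SD, set per plate batch, cut at about 110% in these data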;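 further: higher means more STAT3 reporter activation so hits are non-selective activators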
Of the large screens only hits and unclear results are named; the others gave an inactive call (follow-up assays come after a bar, where shown).

COc1ccc(-c2cc(C(=O)NC(Cc3cc4ccccc4[nH]3)C(=O)O)c(C)o2)cc1OC (stereo unspecified)	none
C/C(=N\NC(=O)c1ccc(Br)cc1)c1ccccc1	STAT1 act 159, NF-kB expr up 5.7 | STAT1 activ conf 195 | NFkB act inactive | STAT3 act STAT1c inactive
CCOC(=O)CC(=O)Nc1nnc(C(C)C)s1	STAT1 act 152 | STAT1 activ conf inactive | NFkB act inactive | STAT3 act STAT1c inactive
Cc1nn(C)c(C(=O)N/N=C/c2ccc(Br)cc2)c1Cl	none
O=C(/C=C\Nc1ccc(Br)cc1)c1cccnc1	APP 5'UTR act 209.8, STAT1 act 161.6, NF-kB expr up 8.85 | STAT1 activ conf 198.0 | NFkB act inactive | STAT3 act STAT1c inactive
COc1cc(CN2CCNC(=O)C2CC(=O)NCc2csc(C(C)C)n2)cc(OC)c1 (stereo unspecified)	none
O=C(O)CC/C(=N/NC(=O)c1cccs1)c1ccccc1	STAT1 act 157 | STAT1 activ conf 134 | NFkB act inactive | STAT3 act STAT1c inactive
Cn1nnc2cc(C(=O)Nc3ccc4ccccc4c3)ccc21	STAT1 act 154, NF-kB expr up 4.3 | STAT1 activ conf 242 | NFkB act 138 | STAT3 act STAT1c inactive
COC(=O)c1ccc(OC(C)C(=O)c2ccc(C)cc2)cc1 (stereo unspecified)	none
CCc1ccc(/C=N/NC(=O)c2cc(-c3ccncc3)nc3ccccc23)s1	none
O=C(N/N=C/c1cccc(Oc2ccccc2)c1)c1cc[n+]([O-])cc1	none
CC(=O)NCCc1cc2ccc(C)c(C)c2[nH]c1=O	none
O/N=C/c1ccc(OCc2ccccc2F)c(Cl)c1	STAT1 act 156.0 | STAT1 activ conf 202.2 | NFkB act inactive | STAT3 act STAT1c 127.3
Cn1cc(NC(=O)OCc2ccc(Cl)cc2)c(C(F)(F)F)n1	STAT1 act 178, NF-kB expr up 3.5 | STAT1 activ conf 165 | NFkB act inactive | STAT3 act STAT1c inactive
Cc1cc(C)n(-c2ccc(C(=O)Nc3sccc3C(N)=O)cc2)n1	APP 5'UTR act 171, STAT1 act 163 | STAT1 activ conf 211 | NFkB act inactive | STAT3 act STAT1c inactive
CC(=O)Nc1ccc(N=Nc2ccc(O)cc2)cc1	STAT1 act 152.2, NF-kB expr up 9.15 | STAT1 activ conf 154.8 | NFkB act inactive | STAT3 act STAT1c 110.7
CCC1CCC(NC(=O)Nc2cccc(OC)c2)CC1 (stereo unspecified)	APP 5'UTR act 158.3, STAT1 act 159.2, NF-kB expr up 4.51 | STAT1 activ conf 167.7 | NFkB act inactive | STAT3 act STAT1c 122.7
COc1cc2c(cc1OC)C(c1cccc([N+](=O)[O-])c1)N(C(=O)c1ccccc1C(=O)O)CC2 (stereo unspecified)	none
O=C(N/N=C\c1ccc(Cl)cc1)c1sccc1-n1cccc1	none
CCOC(=O)C1(Cc2ccccc2Cl)CCN(C(=O)CN2CCOC2=O)CC1	STAT1 act 160 (no result: NF-kB expr up) | STAT1 activ conf 172 | NFkB act 142 | STAT3 act STAT1c 117
CCC(C)NC(=O)c1cc(-c2ccc(OC)cc2)on1 (stereo unspecified)	STAT1 act 157, NF-kB expr up 3.4 | STAT1 activ conf 179 | NFkB act inactive | STAT3 act STAT1c inactive
CN(C)/C=N/S(=O)(=O)c1cccn1-c1ncc(C(F)(F)F)cc1Cl	none
O=C(CSc1ncn[nH]1)Nc1ccc(Cl)c(S(=O)(=O)N2CCOCC2)c1	none
CCCS(=O)(=O)Nc1cc(C(F)(F)F)ccc1OCCOC	none
Cc1cc(C(=O)CN2C(=O)NC(CC(C)C)C2=O)c(C)n1-c1ccccc1F (stereo unspecified)	STAT1 act 153 | STAT1 activ conf 183 | NFkB act 135 | STAT3 act STAT1c 131
CCSc1nnc2nc3[nH]c4c(C)cccc4c3nn12	STAT1 act 151 | STAT1 activ conf 149 | NFkB act inactive | STAT3 act STAT1c 123
CC1=C(C(=O)Nc2ccccc2C)C(c2ccc(C)o2)NC(=S)N1 (stereo unspecified)	none
COc1ccc(-c2nn(-c3ccccc3)cc2N)cc1	STAT1 act 165, NF-kB expr up 4 | STAT1 activ conf 159 | NFkB act inactive | STAT3 act STAT1c 164
COCCCN(CC(=O)O)S(=O)(=O)c1cccc(Cl)c1	none
Cc1ccc(C2=NNC(=Nc3ccc(F)cc3)SC2)cc1	none
COc1ccc2nc(NC(=O)Nc3ccccc3)sc2c1	APP 5'UTR act 189.2, STAT1 act 205.2, NF-kB expr up 9.05 | STAT1 activ conf 280.5 | NFkB act inactive | STAT3 act STAT1c inactive
CCc1ccc(C(=O)CN2CCSC2=N)cc1	STAT1 act 159, NF-kB expr up 7.9 | STAT1 activ conf 209 | NFkB act 136 | STAT3 act STAT1c inactive
O=C(OCC(=O)N1CCOCC1)c1ccccc1Cc1ccccc1	STAT1 act 158, NF-kB expr up 5.5 | STAT1 activ conf 198 | NFkB act 140 | STAT3 act STAT1c 137
O=C1CC(c2ccco2)Sc2nc3ccccc3n21 (stereo unspecified)	none
O=C(O)CN(c1ccccc1[N+](=O)[O-])S(=O)(=O)c1ccccc1	none
O=C(Cc1ccccc1)Oc1coc(CSc2ncccn2)cc1=O	none
CC(/C=N/NC(=O)c1cccs1)=C\c1ccco1	APP 5'UTR act 160, STAT1 act 171, NF-kB expr up 5.5 | STAT1 activ conf 173 | NFkB act inactive | STAT3 act STAT1c inactive
CCc1ccc(NC(=O)c2ccccc2Br)cc1	STAT1 act 155, NF-kB expr up 4.2 | STAT1 activ conf 177 | NFkB act 138 | STAT3 act STAT1c inactive
c1ccc(OCCn2cnc3ccccc32)cc1	none
Cc1noc(C(=O)Nc2ccc3c(c2)OCO3)c1Cl	none
COc1ccc(C2(CNC(=O)c3ccccc3[N+](=O)[O-])CCOCC2)cc1	none
NC(=O)C1CCN(S(=O)(=O)Cc2ccccc2Cl)CC1	none
COC(=O)c1sc2nc3c(cc2c1N)CCCC3	APP 5'UTR act 164, STAT1 act 165, NF-kB expr up 8.2 | STAT1 activ conf 227 | NFkB act 148 | STAT3 act STAT1c inactive
CC(=O)c1ccccc1NS(C)(=O)=O	none
CCN(CC)c1ccc(-n2cc3c(=O)n(C)c(=O)n(C)c3c2)cc1	none
O=C(Nc1ccc(-c2nc3cccnc3s2)cc1)c1ccco1	APP 5'UTR act 216, STAT1 act 152, NF-kB expr up 3.9 | STAT1 activ conf 227 | NFkB act inactive | STAT3 act STAT1c inactive
CCC(=O)Nc1cccc(NC(=S)NC(=O)c2ccccc2)c1	STAT1 act 151 | STAT1 activ conf 162 | NFkB act inactive | STAT3 act STAT1c 114
